What was measured:
[1] = biological target: T1, Protein farnesyltransferase (Homo sapiens, UniProt P49354+P49356); assay: Inhibition of Farnesyltransferase from Ras-CVLS or Ras-CVLL in Cos-7 monkey kidney cells; assay type: cell-based, Chlorocebus aethiops
[2] = (§1) Maximal plasma concentration in nude mice after 25 mg/kg oral dose; assay type: ADME, organism-based; design: dose 25 mg/kg, route oral; conditions: mouse
Mus musculus [3] = assay: In vivo antitumor efficacy in nude mice by injecting a dose of 25 mg/kg, as HCl salt in saline solution, perorally and the duration of action was reported; assay type: ADME, organism-based; design: dose 25 mg/kg, route oral; conditions: po
[4] = In vivo antitumor efficacy in nude mice by injecting a dose of 25 mg/kg, as HCl salt in saline solution, iv and the serum half-life was determined; assay type: ADME, organism-based; design: dose 25 mg/kg, route intravenous; conditions: mouse
[5] = Oral bioavailability in mouse (nude) (dose 25 mg/kg i.v.); assay type: ADME, organism-based; conditions: in vivo
[6] = biological target: geranylgeranyltransferase type-I (Rattus norvegicus, UniProt P53610+Q04631); assay: Inhibition of rat Geranylgeranyl transferase (GGPT); assay type: protein-complex assay
[7] = In vivo antitumor efficacy in nude mice by injecting a dose of 25 mg/kg, as HCl salt in saline solution, iv and the total drug exposure was determined. (0-24hr); assay type: ADME, organism-based; design: time < 24 hr, dose 25 mg/kg, route intravenous; conditions: mouse
[8] = biological target: T1, Protein farnesyltransferase; assay: In vitro inhibition of farnesyltransferase farnesylation of the H-ras oncogene; assay type: protein-complex assay
[9] = In vivo antitumor efficacy in nude mice by injecting a dose of 25 mg/kg, as HCl salt in saline solution, perorally and the total drug exposure was determined (0-24hr); assay type: ADME, organism-based; design: time < 24 hr, dose 25 mg/kg, route oral; conditions: mouse, po
[10] = In vivo antitumor efficacy in nude mice by injecting a dose of 25 mg/kg iv and serum half-life was determined; assay type: ADME, organism-based; design: dose 25 mg/kg, route intravenous; conditions: mouse
Outline: (§2)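 Serum pharmacokinetics in nude mice or cynomolgus monkeys after oral (po) or iv dosing. Compounds were given as hydrochloride salts in 20% HPβCD unless otherwise noted. Other formulations were the hydrochloride salt in saline, the micronized free base in 20% HPβCD or corn oil (po) with saline for iv, or the hydrochloride salt in 0.4% methyl cellulose (po).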

Mus musculus [11] = assay: In vivo antitumor efficacy after peroral dose of 25 mg/kg in mice expressed as duration for which compound was present above IC50; assay type: ADME, organism-based; design: dose 25 mg/kg, route oral; conditions: po; outline: as §2
[12] = (§3) In vivo antitumor efficacy in nude mice 0-24 hr after peroral dose of 25 mg/kg expressed as Area under the curve; assay type: ADME, organism-based; design: time < 24 hr, dose 25 mg/kg, route oral; conditions: nude, mouse, po; outline: as §2
[13] = In vivo antitumor efficacy in nude mice 0-24 hr after intravenous dose of 25 mg/kg expressed as Area under the curve; assay type: ADME, organism-based; design: time < 24 hr, dose 25 mg/kg, route intravenous; conditions: mouse; outline: as §2
[14] = Oral bioavailability in mouse (nude) (dose of 25 mg/kg); assay type: ADME, organism-based; conditions: in vivo; outline: as §2
[15] = as §1; assay type: ADME, organism-based; design: dose 25 mg/kg, route oral; conditions: mouse; outline: as §2; remark: listed apart in the source
[16] = In vivo antitumor efficacy in cynomolgus monkeys by injecting a dose of 25 mg/kg, as HCl salt in saline solution, perorally and the maximum drug concentration was determined; assay type: ADME, organism-based, Macaca fascicularis; design: dose 25 mg/kg, route oral; conditions: cynomolgus monkey, po; outline: as §2
[17] = In vivo antitumor efficacy in nude mice by injecting a dose of 25 mg/kg, as HCl salt in saline solution, iv and the total drug exposure was determined.; assay type: ADME, organism-based; design: dose 25 mg/kg, route intravenous; conditions: mouse
[18] = In vivo antitumor efficacy in nude mice by injecting a dose of 25 mg/kg, as HCl salt in solution, iv and the serum half-life was determined; assay type: ADME, organism-based; design: dose 25 mg/kg, route intravenous; conditions: mouse
[19] = In vivo antitumor efficacy in nude mice by injecting a dose of 25 mg/kg, as HCl salt in solution, iv and the total drug exposure was determined. (0-24hr); assay type: ADME, organism-based; design: time < 24 hr, dose 25 mg/kg, route intravenous; conditions: mouse
[20] = as §1; assay type: ADME, organism-based; design: dose 25 mg/kg, route oral; conditions: mouse; remark: listed apart in the source
Cynomolgus monkey [21] = assay: In vivo antitumor efficacy in cynomolgus monkeys by injecting a dose of 10 mg/kg, as HCl salt in saline solution, perorally and the duration of action was reported; assay type: ADME, organism-based, Macaca fascicularis; design: dose 10 mg/kg, route oral; conditions: po
Outline: (§4)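 Cynomolgus monkeys; hydrochloride salt in saline iv, or compound given po (as hydrochloride, as micronized free base in corn oil, or as hydrochloride in 0.4% methyl cellulose, depending on compound).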

Mus musculus [22] = assay: In vivo antitumor efficacy in nude mice by injecting a dose of 25 mg/kg, as HCl salt in saline solution, perorally and the total drug exposure was determined; assay type: ADME, organism-based; design: dose 25 mg/kg, route oral; conditions: po
Mus musculus [23] = assay: In vivo antitumor efficacy in nude mice by injecting a dose of 25 mg/kg, as HCl salt in solution, perorally and the total drug exposure was determined (0-24hr); assay type: ADME, organism-based; design: time < 24 hr, dose 25 mg/kg, route oral; conditions: po
[24] = In vivo antitumor efficacy in cynomolgus monkeys by injecting a dose of 25 mg/kg, as HCl salt in saline solution, perorally and the total drug exposure was determined (0-8 hr); assay type: ADME, organism-based, Macaca fascicularis; design: time < 8 hr, dose 25 mg/kg, route oral; conditions: cynomolgus monkey, po; outline: as §4
[25] = In vivo antitumor efficacy expressed as maximum plasma concentration 0.4 hr after a peroral dose of 25 mg/kg in cynomolgus monkeys; assay type: ADME, organism-based, Macaca fascicularis; design: dose 25 mg/kg, route oral; conditions: cynomolgus monkey, po; outline: as §2
Cynomolgus monkey [26] = assay: In vivo antitumor efficacy after peroral dose of 10 mg/kg in cynomolgus monkeys expressed as duration for which compound was present above IC50; assay type: ADME, organism-based, Macaca fascicularis; design: dose 10 mg/kg, route oral; conditions: po; outline: as §2
[27] = In vivo antitumor efficacy in cynomolgus monkeys by injecting a dose of 10 mg/kg, as HCl salt in saline solution, perorally and the total drug exposure was determined (0-8 hr); assay type: ADME, organism-based, Macaca fascicularis; design: time < 8 hr, dose 10 mg/kg, route oral; conditions: cynomolgus monkey, po; outline: as §2
[28] = In vivo antitumor efficacy in cynomolgus monkeys 0-8 hours after peroral dose of 25 mg/kg expressed as Area under the curve; assay type: ADME, organism-based, Macaca fascicularis; design: time < 8 hr, dose 25 mg/kg, route oral; conditions: cynomolgus monkey, po; outline: as §2
Mus musculus [29] = assay: as §3; assay type: ADME, organism-based; design: time < 24 hr, dose 25 mg/kg, route oral; conditions: po, 24 h; outline: as §2
Cynomolgus monkey [30] = assay: In vivo antitumor efficacy after peroral dose of 25 mg/kg in cynomolgus monkeys expressed as duration for which compound was present above IC50; assay type: ADME, organism-based, Macaca fascicularis; design: dose 25 mg/kg, route oral; conditions: po; outline: as §2
[31] = In vivo antitumor efficacy expressed as maximum plasma concentration after a peroral dose of 10 mg/kg in cynomolgus monkeys; assay type: ADME, organism-based, Macaca fascicularis; design: dose 10 mg/kg, route oral; conditions: cynomolgus monkey, po; outline: as §2

Cmax [2] [µM]	half-life [4] [min]	bioavailability [5] [%]	Structure (SMILES)	IC50 [6] [µM]	half-life [10] [min]	Time above IC50 (Mus musculus [11]) [h]	AUC at 24 h [12] [ng·h/mL]	AUC at 24 h [13] [ng·h/mL]	bioavailability [14] [%]	Cmax [15] [µM]	other results
3	22.2	28.8	CC(=O)N1CCC(CC(=O)N2CCN(C3c4ccc(Cl)cc4CCc4cc(Br)cnc43)CC2)CC1 (centres undefined)	> 34	–	–	–	–	–	–	IC50 [1]: 590 nM; Time above IC50 (Mus musculus [3]): 2 h; AUC at 24 h [7]: 9510 ng·h/mL; IC50 [8]: 102 nM; AUC at 24 h [9]: 2740 ng·h/mL
–	–	–	O=C(Cc1ccc[n+]([O-])c1)N1CCN(C2c3ccc(Cl)cc3CCc3cccnc32)CC1 (centres undefined)	–	36	4	11000	12300	89	12	–
30	510	100	CN1CCC(CC(=O)N2CCN(C3c4ccc(Cl)cc4CCc4cc(Br)cnc43)CC2)CC1 (centres undefined)	> 38	–	–	–	–	45	–	Cmax [16]: 1500 nM; AUC [17]: 32900 ng·h/mL; half-life [18]: 498 min; AUC at 24 h [19]: 40600 ng·h/mL; Cmax [20]: 4 µM; Time above IC50 (Cynomolgus monkey [21]): 72 h; AUC (Mus musculus [22]): 39 uh ml-1; AUC (Mus musculus [23]): 18.4 uh ml-1; AUC at 8 h [24]: 37200 ng·h/mL
–	–	–	O=C(Cc1cc[n+]([O-])cc1)N1CCN([C@@H]2c3ccc(Cl)cc3CCc3cc(Br)cnc32)CC1	> 38	70.8	7	31900	27100	100	25	Cmax [25]: 1800 nM; Time above IC50 (Cynomolgus monkey [26]): 12 h; AUC at 8 h [27]: 9100 ng·h/mL
–	–	–	O=C(Cc1cc[n+]([O-])cc1)N1CCN([C@H]2c3ccc(Cl)cc3CCc3cc(Br)cnc32)CC1	> 76	114	7	26100	–	100	24.6	AUC at 8 h [28]: 58100 ng·h/mL; AUC (Mus musculus [29]): 35.3 µg·h/mL; Time above IC50 (Cynomolgus monkey [30]): 24 h; Cmax [31]: 8 µM
